Source: ChEMBL document CHEMBL4312005, “Optimization of pyrrolizine-based Schiff bases with 4-thiazolidinone motif: Design, synthesis and investigation of cytotoxicity and anti-inflammatory potency” (Eur J Med Chem, 2020)

Assays:
MCF7 [1] = experiment: Antiproliferative activity against human MCF7 cells assessed as cell viability at 5 uM incubated for 48 hrs by MTT assay (reference value: 100 %); format: functional; conditions: MCF7, 48 h, read-out: Activity
Summary of the method: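 Preliminary single-dose screen by MTT assay. MCF-7 cells grown in DMEM/10% FBS were exposed to 5 μM compound for 48 h, and growth% was determined. Values are mean ± S.D., n = 6.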

[2] = Selectivity index, ratio of IC50 for cytotoxicity against human MRC5 cells to IC50 for antiproliferative activity against human MCF7 cells; conditions: MRC5 cells versus MCF7 cells
[3] = Selectivity index, ratio of IC50 for cytotoxicity against human MRC5 cells to IC50 for antiproliferative activity against human A2780 cells; conditions: MRC5 cells versus A2780 cells
[4] = Selectivity index, ratio of IC50 for cytotoxicity against human MRC5 cells to IC50 for antiproliferative activity against human HT-29 cells; conditions: MRC5 cells versus HT-29 cells
Rattus norvegicus [5] = experiment: Antiinflammatory activity against albino rats assessed as inhibition of carrageenan-induced paw edema at 0.5 mmol, po measured after 2 hrs relative to control; format: functional
Summary of the method: (§1)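 Carrageenan rat paw edema (Winter method) in male and female adult albino rats (100-140 g). […] Swelling inhibition expressed as % of control at 2-4 h after carrageenan injection.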

Rattus norvegicus [6] = experiment: Antiinflammatory activity against albino rats assessed as inhibition of carrageenan-induced paw edema at 0.5 mmol, po measured after 4 hrs relative to control; format: functional; summary of the method: as §1
MCF7 [7] = experiment: Cell cycle arrest in human MCF7 cells assessed as subG1 accumulation at 1 uM incubated for 24 hrs by propidium iodide based flow cytometry (reference value: 0.6 to 3 %); format: functional
MCF7 [8] = experiment: Cell cycle arrest in human MCF7 cells assessed as subG1 accumulation at 5 uM incubated for 24 hrs by propidium iodide based flow cytometry (reference value: 0.6 to 3 %); format: functional
MCF7 [9] = experiment: Cell cycle arrest in human MCF7 cells assessed as subG1 accumulation at 10 uM incubated for 24 hrs by propidium iodide based flow cytometry (reference value: 0.6 to 3 %); format: functional
MCF7 [10] = experiment: Cell cycle arrest in human MCF7 cells assessed as G1 accumulation at 1 uM incubated for 24 hrs by propidium iodide based flow cytometry (reference value: 49.6 to 55.1 %); format: functional
MCF7 [11] = experiment: Cell cycle arrest in human MCF7 cells assessed as G1 accumulation at 5 uM incubated for 24 hrs by propidium iodide based flow cytometry (reference value: 49.6 to 55.1 %); format: functional
MCF7 [12] = experiment: Cell cycle arrest in human MCF7 cells assessed as G1 accumulation at 10 uM incubated for 24 hrs by propidium iodide based flow cytometry (reference value: 49.6 to 55.1 %); format: functional
MCF7 [13] = experiment: Cell cycle arrest in human MCF7 cells assessed as S phase accumulation at 1 uM incubated for 24 hrs by propidium iodide based flow cytometry (reference value: 17.3 to 28.5 %); format: functional
MCF7 [14] = experiment: Cell cycle arrest in human MCF7 cells assessed as S phase accumulation at 5 uM incubated for 24 hrs by propidium iodide based flow cytometry (reference value: 17.3 to 28.5 %); format: functional
MCF7 [15] = experiment: Cell cycle arrest in human MCF7 cells assessed as S phase accumulation at 10 uM incubated for 24 hrs by propidium iodide based flow cytometry (reference value: 17.3 to 28.5 %); format: functional
MCF7 [16] = experiment: Cell cycle arrest in human MCF7 cells assessed as G2/M phase accumulation at 1 uM incubated for 24 hrs by propidium iodide based flow cytometry (reference value: 17.2 to 26.8 %); format: functional
MCF7 [17] = experiment: Cell cycle arrest in human MCF7 cells assessed as G2/M phase accumulation at 5 uM incubated for 24 hrs by propidium iodide based flow cytometry (reference value: 17.2 to 26.8 %); format: functional
MCF7 [18] = experiment: Cell cycle arrest in human MCF7 cells assessed as G2/M phase accumulation at 10 uM incubated for 24 hrs by propidium iodide based flow cytometry (reference value: 17.2 to 26.8 %); format: functional
MCF7 [19] = experiment: Induction of apoptosis in human MCF7 cells assessed as viable cells at 1 uM incubated for 24 hrs by annexin V FITC and propidium iodide staining based flow cytometry (reference value: 76 to 95.9 %); format: functional; conditions: MCF7, 24 h, read-out: Activity
MCF7 [20] = experiment: Induction of apoptosis in human MCF7 cells assessed as viable cells at 5 uM incubated for 24 hrs by annexin V FITC and propidium iodide staining based flow cytometry (reference value: 76 to 95.9 %); format: functional; conditions: MCF7, 24 h, read-out: Activity
MCF7 [21] = experiment: Induction of apoptosis in human MCF7 cells assessed as viable cells at 10 uM incubated for 24 hrs by annexin V FITC and propidium iodide staining based flow cytometry (reference value: 76 to 95.9 %); format: functional; conditions: MCF7, 24 h, read-out: Activity
MCF7 [22] = experiment: Induction of apoptosis in human MCF7 cells assessed as early apoptotic cells at 1 uM incubated for 24 hrs by annexin V FITC and propidium iodide staining based flow cytometry (reference value: 0 to 9 %); format: functional
MCF7 [23] = experiment: Induction of apoptosis in human MCF7 cells assessed as early apoptotic cells at 5 uM incubated for 24 hrs by annexin V FITC and propidium iodide staining based flow cytometry (reference value: 0 to 9 %); format: functional
MCF7 [24] = experiment: Induction of apoptosis in human MCF7 cells assessed as early apoptotic cells at 10 uM incubated for 24 hrs by annexin V FITC and propidium iodide staining based flow cytometry (reference value: 0 to 9 %); format: functional
MCF7 [25] = experiment: Induction of apoptosis in human MCF7 cells assessed as late apoptotic cells at 1 uM incubated for 24 hrs by annexin V FITC and propidium iodide staining based flow cytometry (reference value: 0 to 2.5 %); format: functional
MCF7 [26] = experiment: Induction of apoptosis in human MCF7 cells assessed as late apoptotic cells at 5 uM incubated for 24 hrs by annexin V FITC and propidium iodide staining based flow cytometry (reference value: 0 to 2.5 %); format: functional
MCF7 [27] = experiment: Induction of apoptosis in human MCF7 cells assessed as late apoptotic cells at 10 uM incubated for 24 hrs by annexin V FITC and propidium iodide staining based flow cytometry (reference value: 0 to 2.5 %); format: functional
MCF7 [28] = experiment: Induction of apoptosis in human MCF7 cells assessed as necrotic cells at 1 uM incubated for 24 hrs by annexin V FITC and propidium iodide staining based flow cytometry (reference value: 4.1 to […]); format: functional
MCF7 [29] = experiment: Induction of apoptosis in human MCF7 cells assessed as necrotic cells at 5 uM incubated for 24 hrs by annexin V FITC and propidium iodide staining based flow cytometry (reference value: 4.1 to […]); format: functional
MCF7 [30] = experiment: Induction of apoptosis in human MCF7 cells assessed as necrotic cells at 10 uM incubated for 24 hrs by annexin V FITC and propidium iodide staining based flow cytometry (reference value: 4.1 to […]); format: functional
MCF7 [31] = experiment: Induction of apoptosis in human MCF7 cells incubated for 24 hrs by annexin V FITC and propidium iodide staining based flow cytometry; format: functional, cell-based

Row | SMILES | selectivity ratio [2] | selectivity ratio [3] | Activity (MCF7 [7]) | Activity (MCF7 [8]) | Activity (MCF7 [9]) | Activity (MCF7 [10]) | Activity (MCF7 [11]) | Activity (MCF7 [12]) | Activity (MCF7 [13]) | Activity (MCF7 [14]) | Activity (MCF7 [15]) | Activity (MCF7 [16]) | Activity (MCF7 [17]) | Activity (MCF7 [18]) | viability at 1 µM (MCF7 [19]) | viability at 5 µM (MCF7 [20]) | viability at 10 µM (MCF7 [21]) | Activity (MCF7 [22]) | Activity (MCF7 [23]) | Activity (MCF7 [24]) | other results
1 | CC(C)C/C=N/c1c(C#N)c2n(c1C(=O)Nc1ccc(Br)cc1)CCC2 | 39 to 258 | 39 to 258 | 1% | 0.9% | 0.7% | 30.8% | 30.2% | 29.6% | 55.6% | 55.1% | 55.2% | 12.4% | 14.4% | 15.1% | 55.4% | 58.9% | 57.6% | 13.3% | 16.5% | 15.6% | viability at 5 µM (MCF7 [1]): 56%; selectivity ratio [4]: 39 to 258; inhibition (INH) (Rattus norvegicus [5]): 18.13%; inhibition (INH) (Rattus norvegicus [6]): 30.82%; Activity (MCF7 [25]): 10.5%; Activity (MCF7 [26]): 11.2%; Activity (MCF7 [27]): 12.2%; Activity (MCF7 [28]): 20.8%; Activity (MCF7 [29]): 13.4%; Activity (MCF7 [30]): 14.7%
2 | CCC1SCC(=O)N1c1c(C#N)c2n(c1C(=O)Nc1ccccc1)CCC2 (configuration not stated) | 3 to 15 | 3 to 15 | 2.4% | 2.4% | 8.9% | 56.4% | 59.4% | 59.1% | 20.6% | 17.8% | 14.2% | 15.6% | 15.8% | 14.1% | 80.1% | 77.8% | 66.6% | 11.5% | 14.3% | 19.5% | Activity (MCF7 [25]): 7.5%; Activity (MCF7 [26]): 6.9%; Activity (MCF7 [27]): 10.3%; Activity (MCF7 [28]): 1%; Activity (MCF7 [29]): 0.9%; Activity (MCF7 [30]): 3.7%; Activity (MCF7 [31]): Dose-dependent effect
